# Results: PubChem BioAssay
# The source made the active and inactive calls.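 The calls were made as follows, unless noted: active = viability at or below 30% in both replicate assays; inconclusive = viability at or below 30% in just one of the two assays; inactive = the rest.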
# How the values were obtained:
# [1] = reducers of endogenous Her2 protein level, primary screen, SKBR3 breast tumor cells, AlphaScreen, ATP viability (AID 461;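 active = Her2 level under about 52% in both replicate screens, with viability over 70% of control, limit read from the data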;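 as to Her2 level: lower value means less Her2 protein in the cells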;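 as to viability: percent of carrier control wells set as 100% viability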); conditions: 18-24 h, measured here: SKBR3 viability, ATP luminescence, at 10 µM
# [2] = target: Receptor tyrosine-protein kinase erbB-2 (Homo sapiens) (UniProt P04626); assay: as above; conditions: 18-24 h, at 10 µM, stronger effect = lower value
# [3] = SK-BR-3 cell growth inhibitors, pilot screen, 24 h, human (AID 572;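 active = viability at or below 10% of carrier control in both of two separate runs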;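 also: compound exposure lasted between 18 and 24 h rather than exactly 24 h; 100% = carrier-treated control wells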); conditions: SK-BR-3 viability, CellTiter-Glo luminescence, at 10 µM, stronger effect = lower value
# [4] = HUVEC growth inhibition – cell-based, human, primary screen (AID 575); conditions: HUVEC proliferation, CellTiter-Glo luminescence, 72 h; at 10 µM; stronger effect = lower value;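 also: 100% = median of untreated cell wells with 0.1% DMSO on each plate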
# Summary of the method: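 Assay system: Primary human umbilical vein endothelial cells | Quantity: 1250 cells per well | Medium: Supplemented EBM, 2% fetal bovine serum | Detection: CellTiter-Glo luminescence measuring cellular ATP | Read-out: % viability vs DMSO wells | Plate: Collagen-coated 384-well format | Times: 72 h exposure, 37 °C, 5% CO2, 30 min RT equilibration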
# [5] = growth inhibitors of H69AR lung tumor, primary screen, human, duplicate replicates (AID 580;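 active = viability at or under a set limit in both replicates, limit being median viability minus 3 SD, cut at about 48% in these data, passing the limit was not always enough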;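 also: 100% = mean luminescence of untreated wells and 0% = no signal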); conditions: H69AR lung tumor cells viability, ATP luminescence, 72 h; at 10 µM; stronger effect = lower value
# [6] = reversal of MRP1-mediated doxorubicin resistance, pilot screen, H69AR cells, doxorubicin co-treatment (AID 601;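 active = viability loss from added drug above about 55%, and viability with drug at most 40%, in both replicates, limit read from the data, passing the limit was not always enough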); conditions: CellTiter-Glo, 72 h, at 10 µM; for differential viability (reversal): stronger effect = higher value
# [7] = 384-well plate pilot, post-Golgi transport modulator project, inhibition of yeast transport mutant growth (AID 636; in the data active = inhibition above about 31%); conditions: absorbance 615 nm, about 18 h, stronger effect = higher value
# [8] = growth suppression of yeast trafficking mutant, preliminary HTS, modulators of trafficking downstream of Golgi apparatus project, 1536-format plate, OD 615 nm (AID 637; in the data active = inhibition above about 30%); conditions: yeast transport mutant growth, absorbance 615 nm, 18 h; stronger effect = higher value
# [9] = H69AR cells + 2 uM doxorubicin, measured here: viability with 2 uM doxorubicin, stronger effect = lower value
# [10] = H69AR cells, compound alone cytotoxicity
# Sequence of Receptor tyrosine-protein kinase erbB-2 (Homo sapiens) (P04626 whole entry, looked up): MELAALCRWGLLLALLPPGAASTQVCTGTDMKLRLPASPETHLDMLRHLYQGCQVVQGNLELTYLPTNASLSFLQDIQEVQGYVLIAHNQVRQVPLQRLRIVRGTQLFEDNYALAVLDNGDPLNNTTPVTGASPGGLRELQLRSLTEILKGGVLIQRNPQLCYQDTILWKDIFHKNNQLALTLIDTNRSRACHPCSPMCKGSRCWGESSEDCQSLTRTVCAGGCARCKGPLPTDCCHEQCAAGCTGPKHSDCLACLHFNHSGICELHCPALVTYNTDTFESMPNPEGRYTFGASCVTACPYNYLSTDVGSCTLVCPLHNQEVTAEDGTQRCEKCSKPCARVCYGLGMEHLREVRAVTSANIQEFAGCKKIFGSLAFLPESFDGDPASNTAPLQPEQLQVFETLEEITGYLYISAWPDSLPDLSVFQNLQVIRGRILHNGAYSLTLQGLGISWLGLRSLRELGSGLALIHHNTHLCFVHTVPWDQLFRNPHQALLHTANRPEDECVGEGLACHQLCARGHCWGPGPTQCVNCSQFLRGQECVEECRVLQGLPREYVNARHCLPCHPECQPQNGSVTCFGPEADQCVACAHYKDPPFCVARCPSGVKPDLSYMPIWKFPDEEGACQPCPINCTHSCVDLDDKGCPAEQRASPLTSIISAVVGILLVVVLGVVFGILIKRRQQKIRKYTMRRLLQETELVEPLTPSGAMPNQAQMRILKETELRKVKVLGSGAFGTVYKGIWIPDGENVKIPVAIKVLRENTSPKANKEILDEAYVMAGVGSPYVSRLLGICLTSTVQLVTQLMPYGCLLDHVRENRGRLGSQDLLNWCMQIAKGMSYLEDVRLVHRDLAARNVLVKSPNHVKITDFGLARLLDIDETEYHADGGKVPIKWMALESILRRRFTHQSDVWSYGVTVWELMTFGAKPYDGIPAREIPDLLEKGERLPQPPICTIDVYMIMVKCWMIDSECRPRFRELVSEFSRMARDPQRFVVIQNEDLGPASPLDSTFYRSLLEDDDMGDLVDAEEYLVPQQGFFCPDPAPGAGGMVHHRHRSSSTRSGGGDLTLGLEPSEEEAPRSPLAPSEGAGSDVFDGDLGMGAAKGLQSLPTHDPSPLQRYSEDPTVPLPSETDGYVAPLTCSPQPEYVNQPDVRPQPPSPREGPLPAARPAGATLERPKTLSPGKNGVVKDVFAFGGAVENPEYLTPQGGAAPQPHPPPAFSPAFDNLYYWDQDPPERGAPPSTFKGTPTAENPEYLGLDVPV
SMILES,viability [1] [%],Her2 level [2],viability [3],viability [4],viability [5],differential viability (reversal) ([6]; H69AR cells + 2 uM doxorubicin),"viability [6, 9] [%]","viability [6, 10] [%]",inhibition [7],inhibition [8]
CCc1nnc(NC(=O)c2ccc(S(=O)(=O)NC3CCCCC3)cc2)s1,86.5,69.5% (inactive),86.5% (inactive),74% (inactive),80.1% (inactive),43% (inactive),37.1,80.1,-5.68% (inactive),-8.33% (inactive)
O=C(O)CCNc1ccc2c(c1)OCCO2,97.5,86.5% (inactive),97.5% (inactive),109% (inactive),86.9% (inactive),7.24% (inactive),79.6,86.9,-5.14% (inactive),-2.67% (inactive)
Cn1c(=O)c2c(nc(Br)n2CCSc2ncccn2)n(C)c1=O,98,114% (inactive),98% (inactive),106% (inactive),103% (inactive),21.7% (inactive),81.1,103,-1.87% (inactive),-10.2% (inactive)
COc1cc(N2C(=O)CSC23C(=O)Nc2ccccc23)cc(OC)c1OC (stereo not given),95.5,105% (inactive),95.5% (inactive),79.7% (inactive),95.7% (inactive),7.86% (inactive),87.8,95.7,-1.97% (inactive),-5.81% (inactive)
COc1ccc2c(C(F)(F)F)cc(=O)oc2c1C,92,99.5% (inactive),92% (inactive),110% (inactive),99.8% (inactive),6.5% (inactive),93.3,99.8,-4.67% (inactive),9.68% (inactive)
Cc1ccc(C)c(N2CCN(C(=O)c3ccc(CS(=O)(=O)c4ccccc4C)o3)CC2)c1,82,66.5% (inactive),82% (inactive),50.8% (inactive),11.8% (active),-39.1% (inactive),50.9,11.8,-3.16% (inactive),1.27% (inactive)
COC(=O)c1ccc(N2C(=O)CC(N3CCN(C(=O)c4ccco4)CC3)C2=O)cc1 (stereo not given),86,89.5% (inactive),86% (inactive),85.9% (inactive),89.5% (inactive),-4.23% (inactive),93.7,89.5,-3.73% (inactive),-2.95% (inactive)
COc1ccc(-c2nnc(SCC(=O)NC(=O)NCc3ccco3)o2)cc1,102,85.5% (inactive),102% (inactive),85.9% (inactive),86.8% (inactive),-1.33% (inactive),88.1,86.8,-0.65% (inactive),-2.46% (inactive)
Cc1ccccc1-c1nc(Cc2ccccc2)no1,77.5,97.5% (inactive),77.5% (inactive),104% (inactive),102% (inactive),19.1% (inactive),82.5,102,-0.51% (inactive),-3.33% (inactive)
O=C(NC1CCCCC1)c1cc2nc(-c3ccco3)cc(C(F)(F)F)n2n1,81.5,93% (inactive),81.5% (inactive),106% (inactive),80.2% (inactive),-2.98% (inactive),83.2,80.2,-2.08% (inactive),2.79% (inactive)
COc1ccc(C(=O)Nn2c(C3CCC3)nc3ccccc3c2=O)c(OC)c1,93.5,97% (inactive),93.5% (inactive),85.8% (inactive),111% (inactive),30% (inactive),80.7,111,-1.56% (inactive),1.9% (inactive)
Cn1c(=N)c(S(=O)(=O)c2ccc(Cl)cc2)cc2c(=O)n3ccccc3nc21,110,106% (inactive),110% (inactive),85.4% (inactive),83.1% (inactive),-3.57% (inactive),86.7,83.1,-1.95% (inactive),-1.67% (inactive)
O=C(Nc1ccc2oc(-c3ccncc3)nc2c1)c1cccs1,96,112% (inactive),96% (inactive),88.9% (inactive),79.6% (inactive),0.7% (inactive),78.9,79.6,-2.76% (inactive),2.3% (inactive)
COc1cccc(-c2cc(C(F)(F)F)n3ncc(C(=O)O)c3n2)c1,93,87.5% (inactive),93% (inactive),117% (inactive),108% (inactive),9.06% (inactive),98.8,108,-3.2% (inactive),-2.95% (inactive)
COc1ccc(N2CC(C(=O)Nc3ccc(F)cc3F)CC2=O)cc1 (stereo not given),102,93.5% (inactive),102% (inactive),108% (inactive),96.6% (inactive),5.19% (inactive),91.4,96.6,-3.47% (inactive),1.13% (inactive)
CCOC(=O)Cc1nnc2c(Nc3ccc(C)cc3)nc3nonc3n12,97,76% (inactive),97% (inactive),74.9% (inactive),94% (inactive),-1.2% (inactive),95.2,94,-4% (inactive),7.7% (inactive)
CCOC(=O)C1CCN(C(=O)CSc2cc(=O)n(CC)c3ccccc23)CC1,85,99.5% (inactive),85% (inactive),84% (inactive),92.4% (inactive),10.4% (inactive),82,92.4,-0.39% (inactive),-5.09% (inactive)
Cc1ccc(-c2csc3ncn(-n4c(C)ccc4C)c(=O)c23)o1,96,114% (inactive),96% (inactive),88.7% (inactive),91.3% (inactive),10.3% (inactive),81,91.3,-5.27% (inactive),-5.57% (inactive)
Cc1cccc(-n2c(Cc3cc(=O)[nH]c(=O)[nH]3)nnc2SCC(=O)NCc2ccco2)c1,99.5,89.5% (inactive),99.5% (inactive),108% (inactive),111% (inactive),13.9% (inactive),97.1,111,-7.07% (inactive),4.19% (inactive)
O=C(Cn1cccc1C(=O)c1ccccc1)NCCN1CCOCC1,98,89.5% (inactive),98% (inactive),111% (inactive),90% (inactive),2.57% (inactive),87.4,90,-0.79% (inactive),0.97% (inactive)
C[C@H](NC(=O)Nc1cccc(C(F)(F)F)c1)C(=O)O,108,108% (inactive),108% (inactive),94.3% (inactive),93.2% (inactive),5.33% (inactive),87.9,93.2,-3.07% (inactive),1.61% (inactive)
CC1CCN(C(=O)CN2C(=O)C(C)(C)Oc3ccc(C(=O)NC4CCCC4)cc32)CC1,82,104% (inactive),82% (inactive),83.1% (inactive),93.4% (inactive),4.5% (inactive),88.9,93.4,-5% (inactive),-7.05% (inactive)
Cc1cccc(OCC(=O)N(Cc2cccs2)C2CCS(=O)(=O)C2)c1C (stereo not given),96.5,83.5% (inactive),96.5% (inactive),72.8% (inactive),94.6% (inactive),3.22% (inactive),91.4,94.6,-6.35% (inactive),3.02% (inactive)
O=C1CC(c2ccccc2)n2nc(NC(=O)c3ccccn3)nc2N1 (stereo not given),104,78% (inactive),104% (inactive),84.3% (inactive),66.2% (inactive),-18.7% (inactive),84.9,66.2,-4.59% (inactive),4.6% (inactive)
CCOc1ccc2nc(SCc3ccc(C(=O)OC)o3)[nH]c2c1,77,87.5% (inactive),77% (inactive),89.5% (inactive),109% (inactive),12.7% (inactive),96.4,109,-0.4% (inactive),-2.42% (inactive)
Cc1ccc(-n2nnnc2SCC(=O)Nc2c(C)n(C)n(-c3ccccc3)c2=O)cc1,102,104% (inactive),102% (inactive),105% (inactive),90.8% (inactive),-13.5% (inactive),104,90.8,0.8% (inactive),10.8% (inactive)
CSc1nc(C)c(C(=O)Nc2ccccc2)c(C)c1C#N,100,76% (inactive),100% (inactive),91.7% (inactive),94.2% (inactive),6.57% (inactive),87.6,94.2,-5.87% (inactive),-3.39% (inactive)
Cc1cc2ccccn2c1C(=O)c1ccncc1,114,98% (inactive),114% (inactive),106% (inactive),87.9% (inactive),9.15% (inactive),78.8,87.9,-3.77% (inactive),2.22% (inactive)
O=C(NCc1ccco1)C1(S(=O)(=O)c2ccc(Cl)cc2)CC1,94,86% (inactive),94% (inactive),103% (inactive),71.2% (inactive),-21.5% (inactive),92.8,71.2,-0.65% (inactive),24.1% (inactive)
